How the values were obtained:
Type in all cases: functional
[1] = Cytotoxicity against human CCD25sk cells after 72 hrs by MTT assay
In short: (§1)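 Human cell panel of fibroblasts (CCD25sk), neuroblastoma (SHSY5), pancreatic carcinoma (MiaPaca-2), breast adenocarcinoma (MCF-7), hepatocellular carcinoma (HepG2), melanoma (A2058) and lung carcinoma (A549), tested by colorimetric MTT viability read-out. Doxorubicin served as positive control, and results were expressed as CC50.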

SH-SY5Y = test: Cytotoxicity against human SH-SY5Y cells after 72 hrs by MTT assay; in short: as §1
MIA PaCa-2 = test: Cytotoxicity against human MIAPaCa2 cells after 72 hrs by MTT assay; conditions: MIA PaCa-2, 72 h; in short: as §1
MCF7 = test: Cytotoxicity against human MCF7 cells after 72 hrs by MTT assay; conditions: MCF7, 72 h; in short: as §1
HepG2 = test: Cytotoxicity against human HepG2 cells after 72 hrs by MTT assay; conditions: HepG2, 72 h; in short: as §1
A2058 = test: Cytotoxicity against human A2058 cells after 72 hrs by MTT assay; conditions: A2058, 72 h; in short: as §1
A549 = test: Cytotoxicity against human A549 cells after 72 hrs by MTT assay; conditions: A549, 72 h; in short: as §1
HeLa = test: Cytotoxicity against human HeLa cells

| SMILES | CC50 [1] | CC50 (SH-SY5Y) | also measured |
| --- | --- | --- | --- |
| COc1cccc2c1C(=O)c1c(O)c3c(c(O)c1C2=O)C[C@@](O)(C(=O)CO)C[C@@H]3O[C@H]1C[C@H](N)[C@H](O)[C@H](C)O1 [DOXORUBICIN] | 0.85 µM | 0.7 µM | CC50 (MIA PaCa-2): 2.97 µM; CC50 (MCF7): 7 µM; CC50 (HepG2): 1.95 µM; CC50 (A2058): 1.79 µM; CC50 (A549): 10.5 µM |
| COc1cc(OC)c2c(=O)oc(C[C@@H](O)C(Cl)Cl)cc2c1 | 27 µM | 19.4 µM | – |
| COc1cc(O)c2c(=O)oc(C[C@@H](O)C(Cl)Cl)cc2c1 | – | – | CC50 (HeLa): 28 µM |
| COc1cc(OC)c2c(=O)oc([C@H](Cl)[C@@H](O)CCl)cc2c1 (relative stereo) | – | 39.2 µM | – |
| COc1cc(OC)c2c(=O)oc([C@@H](Cl)[C@@H](O)CCl)cc2c1 (relative stereo) | – | 36.2 µM | – |

Reference: ChEMBL document CHEMBL4145584, “Non-geminal Aliphatic Dihalogenation Pattern in Dichlorinated Diaporthins from Hamigera fusca NRRL 35721” (2018)
